What all share (format): functional
In assay [1] the test system is Mus musculus. The assay is described as follows: Compound was tested for Trypanocidal Activity in mice at 40 mg/kg; 0/5.
The test system of assay [2] is Mus musculus. The assay is described as follows: Compound was tested for Trypanocidal Activity in mice at 15 mg/kg; 0/10.
For assay [3], the system named is Mus musculus. The assay is described as follows: Compound was tested for Trypanocidal Activity in mice at 150 mg/kg; 0/5.
Assay [4] has as its system Mus musculus. The assay is described as follows: Compound was tested for Trypanocidal Activity in mice at 100 mg/kg; 0/5.
In assay [5] the test system is Mus musculus. The experiment in a line: Compound was tested for Trypanocidal Activity in mice at 60 mg/kg; 0/5.
Assay [6] has as its system Mus musculus. The experiment in a line: Compound was tested for Trypanocidal Activity in mice at 10 mg/kg; 11/30.
For assay [7], the system named is Mus musculus. The assay is described as follows: Compound was tested for Trypanocidal Activity in mice at 25 mg/kg; 16/20.
In assay [8] the test system is Mus musculus. The experiment in a line: Compound was tested for Trypanocidal Activity in mice at 100 mg/kg; 1/5.
For assay [9], the system named is Mus musculus. The assay is described as follows: Compound was tested for Trypanocidal Activity in mice at 60 mg/kg; 5/5.
For assay [10], the species on record is Mus musculus. The experiment in a line: Effective dose against Trypanosoma brucei infection in mice. The gist of the method:
(§1)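 Female Swiss-Webster mice (20–25 g) were infected ip with 5×10^4 T. brucei EATRO 110 organisms in fresh mouse blood diluted with minimum essential medium. Groups of 5 or 10 received a single ip dose in normal saline (solution or milled suspension, 20 μL/g) 6 h post-infection. Deaths within 72 h were scored as toxic. Survivors aparasitemic at 28 days (tail-blood wet films, phase contrast) counted as cures. ED50 was computed by Bliss/Litchfield–Wilcoxon, excluding toxic dosages.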

In assay [11] the test system is Mus musculus. The experiment in a line: Compound was tested for Trypanocidal Activity in mice at 40 mg/kg; 13/15.
For assay [12], the system named is Mus musculus. The experiment in a line: Compound was tested for Trypanocidal Activity in mice at 15 mg/kg; 14/25.
Assay [13] relates to Mus musculus. The assay is described as follows: Compound was tested for Trypanocidal Activity in mice at 4 mg/kg; 0/10.
Assay [14] relates to Mus musculus. The experiment in a line: Compound was tested for Trypanocidal Activity in mice at 6 mg/kg; 0/20.
The test system of assay [15] is Mus musculus. The assay is described as follows: Compound was tested for Trypanocidal Activity in mice at 10 mg/kg; 0/5.
Assay [16] relates to Mus musculus. The assay is described as follows: Compound was tested for Trypanocidal Activity in mice at 40 mg/kg; 12/25.
Assay [17] deals with Mus musculus. The experiment in a line: Compound was tested for Trypanocidal Activity in mice at 25 mg/kg; 1/20.
In assay [18] the test system is Mus musculus. The experiment in a line: Compound was tested for Trypanocidal Activity in mice at 150 mg/kg; 1/5.
Assay [19] concerns Mus musculus. The assay is described as follows: Compound was tested for Trypanocidal Activity in mice at 100 mg/kg; 3/10.
The subject of assay [20] is Mus musculus. The experiment in a line: Compound was tested for Trypanocidal Activity in mice at 6 mg/kg; 0/5.
In assay [21] the test system is Mus musculus. The assay is described as follows: Compound was tested for Trypanocidal Activity in mice at 60 mg/kg; 9/25. The essentials: as §1
For assay [22], the system named is Mus musculus. The experiment in a line: Compound was tested for Trypanocidal Activity in mice at 15 mg/kg; 10/10.
For assay [23], the system named is Mus musculus. The experiment in a line: Compound was tested for Trypanocidal Activity in mice at 2.5 mg/kg; 20/20.
For assay [24], the system named is Mus musculus. The experiment in a line: Compound was tested for Trypanocidal Activity in mice at 0.15 mg/kg; 0/10.
Assay [25] has as its system Mus musculus. The assay is described as follows: Compound was tested for Trypanocidal Activity in mice at 1.0 mg/kg; 8/10.
The subject of assay [26] is Mus musculus. The assay is described as follows: Compound was tested for Trypanocidal Activity in mice at 0.4 mg/kg; 19/35.
In assay [27] the test system is Mus musculus. The assay is described as follows: Compound was tested for Trypanocidal Activity in mice at 0.25 mg/kg; 0/30.
Assay [28] has as its system Mus musculus. The experiment in a line: Compound was tested for Trypanocidal Activity in mice at 25 mg/kg; 4/5.
Assay [29] deals with Mus musculus. The assay is described as follows: Compound was tested for Trypanocidal Activity in mice at 10 mg/kg; 10/10.
Assay [30] has as its system Mus musculus. The experiment in a line: Compound was tested for Trypanocidal Activity in mice at 4 mg/kg; 9/10.
The test system of assay [31] is Mus musculus. The experiment in a line: Compound was tested for Trypanocidal Activity in mice at 1.5 mg/kg; 10/10.
For assay [32], the system named is Mus musculus. The assay is described as follows: Compound was tested for Trypanocidal Activity in mice at 6 mg/kg; 20/20.
Assay [33] deals with Mus musculus. The assay is described as follows: Compound was tested for Trypanocidal Activity in mice at 0.6 mg/kg; 20/30.
The subject of assay [34] is Mus musculus. The assay is described as follows: Compound was tested for Trypanocidal Activity in mice at 25 mg/kg; 0/5.
Assay [35] relates to Mus musculus. The experiment in a line: Compound was tested for Trypanocidal Activity in mice at 15 mg/kg; 0/5.

`C/C(=N\NC(=N)N)c1cc(/C(C)=N/NC(=N)N)c(C)nc1C.CS(=O)(=O)O.Cl.Cl`: the Cures/total with Mus musculus [1], with Mus musculus [2], with Mus musculus [3], in the assay with Mus musculus [4] and in the assay on Mus musculus [5] was 0 in each case.
As a reminder, the ED50 is the dose that gives a 50% effect, or the effect in half of the subjects. The low end stands for an effect at a small dose, the high end for a need for a large dose. As for `C/C(=N\NC(=N)N)c1ccc(/C(C)=N/NC(=N)N)s1.CC(C)O.Cl`, the Cures/total in the assay on Mus musculus [6] was 11; with Mus musculus [7], 16; with Mus musculus [8], 1; in the assay on Mus musculus [9] it was 5; in the assay with Mus musculus [11], 13; in the assay on Mus musculus [12], 14. The Cures/total with Mus musculus [13] and in the assay on Mus musculus [14] was 0 each time. The compound also came in with an ED50 in the assay listed under Mus musculus [10] of 14 mg/kg.
`C/C(=N\NC(=N)N)c1cc(/C(C)=N/NC(=N)N)cc([N+](=O)[O-])c1.Cl`: the Cures/total was 0 with Mus musculus [15]; 12 with Mus musculus [16]; 1 with Mus musculus [17]; 0 in the assay with Mus musculus [2]; 1 in the assay on Mus musculus [18]; 3 with Mus musculus [19]. Besides, the results for the Cures/total with Mus musculus [20] and with Mus musculus [21] were 0 and 9, respectively.
As to `C/C(=N\NC(=N)N)c1cc(/C(C)=N/NC(=N)N)cc(/C(C)=N/NC(=N)N)c1.Cl`, the “Mice cured (number)” value with Mus musculus [22] is 10. Also, the Cures/total in the assay with Mus musculus [1] turned out to be 0; in the assay with Mus musculus [23], 20; in the assay with Mus musculus [24] it was 0; in the assay with Mus musculus [25], 8; in the assay on Mus musculus [26], 19; with Mus musculus [27], 0. In addition, the Cures/total with Mus musculus [28] is given as 4; with Mus musculus [29], 10; in the assay on Mus musculus [30], 9; in the assay with Mus musculus [31] it was 10; in the assay with Mus musculus [32] it was 20; in the assay with Mus musculus [5], 0. The compound further registered a Cures/total with Mus musculus [33] of 20. This compound yielded an ED50 in the assay listed under Mus musculus [10] of 0.47 mg/kg.
As to `Br.C/C(=N\NC1=NCCN1)c1cccc(/C(C)=N/NC2=NCCN2)c1`, the Cures/total in the assay on Mus musculus [34], with Mus musculus [15], with Mus musculus [1] and with Mus musculus [35] was 0 throughout.
Consider `C/C(=N\NC(=N)N)c1cccc(/C(C)=N/NC(=N)N)c1[N+](=O)[O-].Cl`, for which the Cures/total in the assay with Mus musculus [34], with Mus musculus [1] and in the assay with Mus musculus [2] was 0 throughout.

For the origin of these results see ChEMBL document CHEMBL1122798, “Trypanocidal 1,3-arylene diketone bis(guanylhydrazone)s. Structure-activity relationships among substituted and heterocyclic analogues” (1984).
